# Data as given in ChEMBL document CHEMBL2331336, “Discovery and structure-activity relationship of 1,3-cyclohexyl amide derivatives as novel mGluR5 negative allosteric modulators” (Bioorg Med Chem Lett, 2013).
# How the values were obtained:
# [1] = target: T1, Metabotropic glutamate receptor 5 (Homo sapiens, UniProt P41594); experiment: Antagonist activity at human mGluR5 expressed in HEK293 cells assessed as inhibition of Ca2+ mobilization by FLIPR assay; format: functional, cell-based
# [2] = system: Plasma; experiment: Fraction unbound in mouse plasma; format: ADME, cell-free
# [3] = Ratio of drug uptake in brain to plasma of Sprague-Dawley rat at 10 mg/kg, po at 1 hr; format: ADME, organism-based; parameters: dose 10 mg/kg, route oral; conditions: read-out: BPR
# [4] = system: Liver microsomes; experiment: Intrinsic clearance in rat liver microsomes; format: ADME, Microsome
# [5] = Fraction unbound in mouse brain; format: ADME, tissue-based
# [6] = target: T2, Metabotropic glutamate receptor 1 (Rattus norvegicus, UniProt P23385); experiment: Antagonist activity at rat mGluR1 expressed in HEK293 cells assessed as inhibition of Ca2+ mobilization by FLIPR assay; format: functional, cell-based
# Method in brief: (§1)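 Rat mGluR1 stably in HEK293 cells (1.5% calf serum medium), seeded 24 h earlier, Fluo-4 loaded 1 h at 37 °C in HBSS/HEPES pH 7.4 with probenecid. Curves fitted with Hill equation.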
# [7] = Plasma concentration in Sprague-Dawley rat at 10 mg/kg, po at 1 hr; format: ADME, organism-based; parameters: dose 10 mg/kg, route oral
# [8] = system: Liver; experiment: Intrinsic clearance in mouse liver microsomes; format: ADME, Microsome
# [9] = target: T1, Metabotropic glutamate receptor 5; experiment: Displacement of [3H]-ABP688 from human mGluR5 expressed in HEK293 cells after 60 mins by scintillation counting; format: cell-based
# [10] = Plasma concentration in CD-1 mouse at 10 mg/kg, sc at 1 hr; format: ADME, organism-based; parameters: dose 10 mg/kg, route subcutaneous
# Method in brief: (§2)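 CD-1 mice (n = 2), 10 mg/kg SC in 20% hydroxypropyl-β-cyclodextrin in water. Brain and plasma sampled at 1 h; averages reported. Quantification limits were 2 ng/g for brain and 2 ng/mL for plasma. Kupp is the ratio of unbound brain to unbound plasma concentration.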
# [11] = system: Liver microsomes; experiment: Intrinsic clearance in human liver microsomes; format: ADME, Microsome; parameters: unit not given here
# [12] = Drug uptake in CD-1 mouse brain at 10 mg/kg, sc at 1 hr; format: ADME, organism-based; parameters: dose 10 mg/kg, route subcutaneous; conditions: read-out: Drug uptake; method in brief: as §2
# [13] = target: T2, Metabotropic glutamate receptor 1; experiment: Agonist activity at rat mGluR1 expressed in HEK293 cells assessed as Ca2+ mobilization by FLIPR assay; format: functional, cell-based; method in brief: as §1
# [14] = Drug uptake in Sprague-Dawley rat brain at 10 mg/kg, po at 1 hr; format: ADME, organism-based; parameters: dose 10 mg/kg, route oral; conditions: read-out: Drug uptake
# [15] = Ratio of fraction unbound in brain to plasma of CD-1 mouse brain at 10 mg/kg, sc at 1 hr; format: ADME, organism-based; parameters: dose 10 mg/kg, route subcutaneous; conditions: in vivo; method in brief: as §2
# [16] = Ratio of drug uptake in brain to plasma of CD-1 mouse at 10 mg/kg, sc at 1 hr; format: ADME, organism-based; parameters: dose 10 mg/kg, route subcutaneous; conditions: read-out: BPR; method in brief: as §2
# T1 sequence (P41594 whole entry): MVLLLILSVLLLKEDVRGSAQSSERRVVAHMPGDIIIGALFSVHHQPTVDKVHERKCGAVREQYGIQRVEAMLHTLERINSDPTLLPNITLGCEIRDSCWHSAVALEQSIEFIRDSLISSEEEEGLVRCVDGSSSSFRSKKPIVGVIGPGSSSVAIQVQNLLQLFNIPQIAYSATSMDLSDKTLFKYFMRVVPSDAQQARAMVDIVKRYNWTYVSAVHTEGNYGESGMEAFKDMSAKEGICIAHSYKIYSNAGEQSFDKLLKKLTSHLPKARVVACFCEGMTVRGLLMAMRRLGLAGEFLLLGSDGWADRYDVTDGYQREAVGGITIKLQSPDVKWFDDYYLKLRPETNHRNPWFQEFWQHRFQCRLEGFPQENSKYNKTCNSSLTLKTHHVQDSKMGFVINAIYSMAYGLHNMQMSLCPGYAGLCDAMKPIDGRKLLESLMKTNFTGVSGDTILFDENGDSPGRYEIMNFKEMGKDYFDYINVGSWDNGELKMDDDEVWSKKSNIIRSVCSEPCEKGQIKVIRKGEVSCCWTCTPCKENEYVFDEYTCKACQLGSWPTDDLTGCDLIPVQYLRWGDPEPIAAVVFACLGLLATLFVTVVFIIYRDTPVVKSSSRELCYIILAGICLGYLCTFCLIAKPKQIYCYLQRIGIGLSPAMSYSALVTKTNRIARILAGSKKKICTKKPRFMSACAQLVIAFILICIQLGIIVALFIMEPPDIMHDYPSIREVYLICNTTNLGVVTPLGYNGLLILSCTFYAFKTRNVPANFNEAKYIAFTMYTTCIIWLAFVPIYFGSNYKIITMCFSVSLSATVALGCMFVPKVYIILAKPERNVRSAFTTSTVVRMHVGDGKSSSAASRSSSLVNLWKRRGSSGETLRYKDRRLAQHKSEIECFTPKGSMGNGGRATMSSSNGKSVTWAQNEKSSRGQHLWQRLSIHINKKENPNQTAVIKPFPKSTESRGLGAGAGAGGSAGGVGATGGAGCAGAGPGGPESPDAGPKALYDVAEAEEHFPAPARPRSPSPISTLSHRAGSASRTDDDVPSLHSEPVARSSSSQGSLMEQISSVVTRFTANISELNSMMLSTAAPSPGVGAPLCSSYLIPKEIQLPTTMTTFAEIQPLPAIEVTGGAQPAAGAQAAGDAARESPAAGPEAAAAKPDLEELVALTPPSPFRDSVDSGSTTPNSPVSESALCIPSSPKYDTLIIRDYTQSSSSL
# T2 sequence (P23385 whole entry): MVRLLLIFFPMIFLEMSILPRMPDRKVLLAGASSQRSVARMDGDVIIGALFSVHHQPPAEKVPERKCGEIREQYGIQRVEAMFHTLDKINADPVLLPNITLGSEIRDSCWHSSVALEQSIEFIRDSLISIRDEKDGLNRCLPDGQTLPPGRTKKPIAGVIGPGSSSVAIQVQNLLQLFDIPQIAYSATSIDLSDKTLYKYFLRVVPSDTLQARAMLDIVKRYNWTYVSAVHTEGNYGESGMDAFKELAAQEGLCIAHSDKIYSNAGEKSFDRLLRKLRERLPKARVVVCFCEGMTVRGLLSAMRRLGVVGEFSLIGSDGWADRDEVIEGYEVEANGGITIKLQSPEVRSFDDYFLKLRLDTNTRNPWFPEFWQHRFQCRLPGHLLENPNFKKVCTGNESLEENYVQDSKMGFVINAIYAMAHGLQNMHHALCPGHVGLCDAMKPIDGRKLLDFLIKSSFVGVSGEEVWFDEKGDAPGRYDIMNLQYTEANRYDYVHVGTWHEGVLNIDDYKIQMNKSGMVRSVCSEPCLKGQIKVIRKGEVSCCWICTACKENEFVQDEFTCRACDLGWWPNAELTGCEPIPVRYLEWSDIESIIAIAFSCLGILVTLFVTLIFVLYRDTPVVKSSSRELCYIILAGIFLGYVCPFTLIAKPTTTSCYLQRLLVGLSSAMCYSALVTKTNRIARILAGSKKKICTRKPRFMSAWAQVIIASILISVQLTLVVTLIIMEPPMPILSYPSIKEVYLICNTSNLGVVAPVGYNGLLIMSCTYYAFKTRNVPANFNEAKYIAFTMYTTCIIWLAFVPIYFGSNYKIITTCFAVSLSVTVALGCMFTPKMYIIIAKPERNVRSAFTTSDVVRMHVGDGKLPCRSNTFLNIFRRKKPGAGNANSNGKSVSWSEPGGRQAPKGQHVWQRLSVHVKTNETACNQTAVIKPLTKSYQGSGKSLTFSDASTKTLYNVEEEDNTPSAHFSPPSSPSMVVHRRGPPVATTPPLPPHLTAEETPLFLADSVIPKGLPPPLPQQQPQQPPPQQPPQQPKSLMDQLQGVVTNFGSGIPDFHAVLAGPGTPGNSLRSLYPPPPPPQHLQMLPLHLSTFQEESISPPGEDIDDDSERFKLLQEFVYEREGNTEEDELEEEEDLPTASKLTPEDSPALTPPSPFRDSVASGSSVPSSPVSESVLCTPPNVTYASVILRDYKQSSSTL
smiles,measurement,setting,value
O=C(N[C@H]1CCC[C@]2(CN=C(c3cccc(Cl)c3)O2)C1)c1ccccn1,IC50,[1],0.115 µM
same,Cp(f),[2],0.3%
same,Kp at 1 h,[3],0.6
same,Intrinsic clearance,[4],160 mL/min
same,fraction unbound,[5],0.005
same,IC50,[6],> 10 µM
same,concentration at 1 h,[7],8 nM
same,Intrinsic clearance,[8],8.8 mL/min
same,Ki,[9],0.178 µM
same,concentration at 1 h,[10],1160 nM
same,Intrinsic clearance,[11],13
same,concentration at 1 h,[12],1160 nM
same,EC50,[13],> 10 µM
same,concentration at 1 h,[14],5 nM
same,Ratio,[15],1.6
same,Kp at 1 h,[16],1
